Test results as given in ChEMBL document CHEMBL1649165, “Activity profile in vitro of micafungin against Spanish clinical isolates of common and emerging species of yeasts and molds” (2009).
Converted amounts (≈) assume the structure as drawn.

Key:
Type in all cases: functional
Acremonium sp. = experiment: Antimicrobial activity against Acremonium sp.by broth microdilution method
In short: (§1)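 Clinical mould isolates, tested by broth microdilution using the AFST-EUCAST reference method for filamentous fungi. For echinocandins, the endpoint was the minimum effective concentration: the lowest drug concentration giving aberrant hyphal growth, read with an inverted microscope.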

Aspergillus nidulans = experiment: Antimicrobial activity against Aspergillus nidulans by broth microdilution method; in short: as §1
Rhizopus arrhizus = experiment: Antimicrobial activity against Rhizopus oryzae by broth microdilution method
In short: (§2)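 Filamentous fungus clinical isolates tested by the AFST-EUCAST reference broth microdilution method for moulds. For echinocandins, the endpoint was the minimum effective concentration: the lowest drug concentration giving aberrant hyphal growth, read with an inverted microscope.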

Phialemonium curvatum = experiment: Antimicrobial activity against Phialemonium curvatum by broth microdilution method; settings: Thyridium curvatum; in short: as §2
Aspergillus ochraceus = experiment: Antimicrobial activity against Aspergillus ochraceus by broth microdilution method; in short: as §1
Fusarium oxysporum = experiment: Antimicrobial activity against Fusarium oxysporum by broth microdilution method; in short: as §1
Aureobasidium pullulans = experiment: Antimicrobial activity against Aureobasidium pullulans by broth microdilution method
[1] = tested on: Cunninghamella bertholletiae; experiment: Antimicrobial activity against Cunninghamella bertholletiae by broth microdilution method; in short: as §1
Hortaea werneckii = experiment: Antimicrobial activity against Hortaea werneckii by broth microdilution method
[2] = tested on: Scopulariopsis brevicaulis; experiment: Antimicrobial activity against Scopulariopsis brevicaulis by broth microdilution method; in short: as §2
Aspergillus ustus = experiment: Antimicrobial activity against Aspergillus ustus by broth microdilution method; in short: as §1
Fusarium verticillioides = experiment: Antimicrobial activity against Fusarium verticillioides by broth microdilution method; in short: as §2
Lecythophora hoffmannii = experiment: Antimicrobial activity against Lecythophora hoffmannii by broth microdilution method; settings: Coniochaeta hoffmannii; in short: as §2
Diutina rugosa = experiment: Antimicrobial activity against Candida rugosa by broth microdilution method
In short: (§3)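 Clinical isolates from human patients, tested by broth microdilution using the AFST-EUCAST reference procedure for fermentative yeasts. The MIC was read per that reference method.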

Fusarium solani = experiment: Antimicrobial activity against Fusarium solani by broth microdilution method; in short: as §2
Kluyveromyces marxianus = experiment: Antimicrobial activity against Candida kefyr by broth microdilution method; in short: as §3
Torulaspora delbrueckii = experiment: Antimicrobial activity against Candida coliculosa by broth microdilution method; in short: as §3
Fusarium equiseti = experiment: Antimicrobial activity against Fusarium equiseti by broth microdilution method; in short: as §1
Penicillium = experiment: Antimicrobial activity against Penicillium spp. by broth microdilution method; in short: as §2
Ustilago = experiment: Antimicrobial activity against Ustilago spp by broth microdilution method
Lewia infectoria = experiment: Antimicrobial activity against Alternaria infectoria by broth microdilution method; in short: as §1
Trichosporon inkin = experiment: Antimicrobial activity against Trichosporon inkin by broth microdilution method
In short: (§4)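 Nonfermentative yeast clinical isolates (Rhodotorula, Trichosporon) tested by broth microdilution. The EUCAST yeast recommendations were followed strictly, with one minor modification to improve growth. MIC was read as the endpoint.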

Rhodotorula glutinis = experiment: Antimicrobial activity against Rhodotorula glutinis by broth microdilution method; in short: as §4
Scytalidium hyalinum = experiment: Antimicrobial activity against Scytalidium hyalinum by broth microdilution method; settings: Neoscytalidium hyalinum; in short: as §2
Trichosporon domesticum = experiment: Antimicrobial activity against Trichosporon mycotoxinivorans by broth microdilution method; settings: Apiotrichum domesticum
In short: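 Spanish human clinical isolates were tested as nonfermentative yeasts by broth microdilution. The method strictly followed the EUCAST recommendations, with a minor modification to improve growth, and the read-out was the MIC.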

Fusarium proliferatum = experiment: Antimicrobial activity against Fusarium proliferatum by broth microdilution method; in short: as §1
[3] = tested on: Meyerozyma guilliermondii; experiment: Antimicrobial activity against Candida guilliermondii by broth microdilution method; in short: as §3
[4] = tested on: Cryptococcus deneoformans; experiment: Antimicrobial activity against Cryptococcus neoformans var. neoformans by broth microdilution method
In short: (§5)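 Clinical isolates of nonfermentative yeasts, tested by broth microdilution following EUCAST recommendations. The only change from that method was a minor modification to improve growth.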

Naganishia albida = experiment: Antimicrobial activity against Cryptococcus albidus by broth microdilution method; in short: as §5
Clavispora lusitaniae = experiment: Antimicrobial activity against Candida lusitaniae by broth microdilution method; in short: as §3
Aspergillus flavus = experiment: Antimicrobial activity against Aspergillus flavus by broth microdilution method; in short: as §1
Exophiala dermatitidis = experiment: Antimicrobial activity against Exophiala dermatitidis by broth microdilution method
Fusarium reticulatum = experiment: Antimicrobial activity against Fusarium reticulatum by broth microdilution method; in short: as §2
Aspergillus glaucus = experiment: Antimicrobial activity against Aspergillus glaucus by broth microdilution method; in short: as §1
[5] = tested on: Kazachstania pintolopesii; experiment: Antimicrobial activity against Candida pintolopesii by broth microdilution method; settings: Arxiozyma pintolopesii; in short: as §3
Aspergillus terreus = experiment: Antimicrobial activity against Aspergillus terreus by broth microdilution method; in short: as §1
[Candida] intermedia = Antimicrobial activity against Candida intermedia by broth microdilution method; settings: Sungouiella intermedia; in short: as §3
Rhodotorula mucilaginosa = experiment: Antimicrobial activity against Rhodotorula mucilaginosa by broth microdilution method; in short: as §4
Fennellia nivea = experiment: Antimicrobial activity against Aspergillus niveus by broth microdilution method; in short: as §1
Candida tropicalis = experiment: Antimicrobial activity against Candida tropicalis by broth microdilution method; in short: as §3
Candida orthopsilosis = experiment: Antimicrobial activity against Candida orthopsilosis by broth microdilution method; settings: Lodderomyces orthopsilosis; in short: as §3
Mucor = experiment: Antimicrobial activity against Mucor spp.by broth microdilution method; in short: as §2
Coprinellus domesticus = experiment: Antimicrobial activity against Hormographiella verticillata by broth microdilution method; in short: as §2
Scedosporium apiospermum = experiment: Antimicrobial activity against Scedosporium apiospermum by broth microdilution method; in short: as §2

C[C@@H]1[C@H](O)[C@@H](C)/C=C/C=C/C=C/C=C/C=C/C=C/C=C/[C@H](O[C@@H]2O[C@H](C)[C@@H](O)[C@H](N)[C@@H]2O)C[C@@H]2O[C@](O)(C[C@@H](O)C[C@@H](O)[C@H](O)CC[C@@H](O)C[C@@H](O)CC(=O)O[C@H]1C)C[C@H](O)[C@H]2C(=O)O [AMPHOTERICIN B]
MIC50 (Acremonium sp.): 4 µg/mL (≈ 4.33 µM) | MIC90 (Acremonium sp.): > 16 µg/mL | MIC50 (Aspergillus nidulans): 1 µg/mL (≈ 1.08 µM) | MIC90 (Aspergillus nidulans): 4 µg/mL (≈ 4.33 µM) | MIC50 (Rhizopus arrhizus): 0.5 µg/mL (≈ 0.541 µM) | MIC90 (Rhizopus arrhizus): 2 µg/mL (≈ 2.16 µM) | MIC50 (Phialemonium curvatum): 0.5 µg/mL (≈ 0.541 µM) | MIC90 (Phialemonium curvatum): > 16 µg/mL | MIC50 (Aspergillus ochraceus): 0.5 µg/mL (≈ 0.541 µM) | MIC90 (Aspergillus ochraceus): > 16 µg/mL | MIC50 (Fusarium oxysporum): 1 µg/mL (≈ 1.08 µM) | MIC90 (Fusarium oxysporum): 2 µg/mL (≈ 2.16 µM) | MIC50 (Aureobasidium pullulans): 0.25 µg/mL (≈ 0.271 µM) | MIC90 (Aureobasidium pullulans): 1 µg/mL (≈ 1.08 µM) | MIC50 [1]: 2 µg/mL (≈ 2.16 µM) | MIC90 [1]: > 16 µg/mL | MIC50 (Hortaea werneckii): 0.25 µg/mL (≈ 0.271 µM) | MIC90 (Hortaea werneckii): 1 µg/mL (≈ 1.08 µM) | MIC50 [2]: 0.5 µg/mL (≈ 0.541 µM) | MIC90 [2]: > 16 µg/mL | MIC50 (Aspergillus ustus): 0.5 µg/mL (≈ 0.541 µM) | MIC90 (Aspergillus ustus): > 16 µg/mL | MIC50 (Fusarium verticillioides): 2 µg/mL (≈ 2.16 µM) | MIC90 (Fusarium verticillioides): 4 µg/mL (≈ 4.33 µM) | MIC50 (Lecythophora hoffmannii): 0.25 µg/mL (≈ 0.271 µM) | MIC90 (Lecythophora hoffmannii): 1 µg/mL (≈ 1.08 µM) | MIC50 (Diutina rugosa): 0.12 µg/mL (≈ 0.13 µM) | MIC90 (Diutina rugosa): 1 µg/mL (≈ 1.08 µM) | MIC50 (Fusarium solani): 1 µg/mL (≈ 1.08 µM) | MIC90 (Fusarium solani): 2 µg/mL (≈ 2.16 µM) | MIC50 (Kluyveromyces marxianus): 0.25 µg/mL (≈ 0.271 µM) | MIC90 (Kluyveromyces marxianus): 0.5 µg/mL (≈ 0.541 µM) | MIC50 (Torulaspora delbrueckii): 0.12 µg/mL (≈ 0.13 µM) | MIC90 (Torulaspora delbrueckii): 1 µg/mL (≈ 1.08 µM) | MIC50 (Fusarium equiseti): 0.5 µg/mL (≈ 0.541 µM) | MIC90 (Fusarium equiseti): > 16 µg/mL | MIC50 (Penicillium): 0.5 µg/mL (≈ 0.541 µM) | MIC90 (Penicillium): 2 µg/mL (≈ 2.16 µM) | MIC50 (Ustilago): 0.5 µg/mL (≈ 0.541 µM) | MIC90 (Ustilago): 8 µg/mL (≈ 8.66 µM) | MIC50 (Lewia infectoria): 0.06 µg/mL (≈ 0.0649 µM) | MIC90 (Lewia infectoria): > 16 µg/mL | MIC50 (Trichosporon inkin): 0.12 µg/mL (≈ 0.13 µM) | MIC90 (Trichosporon inkin): 1 µg/mL (≈ 1.08 µM) | MIC50 (Rhodotorula glutinis): 0.5 µg/mL (≈ 0.541 µM) | MIC90 (Rhodotorula glutinis): 8 µg/mL (≈ 8.66 µM) | MIC50 (Scytalidium hyalinum): 0.25 µg/mL (≈ 0.271 µM) | MIC90 (Scytalidium hyalinum): 1 µg/mL (≈ 1.08 µM) | MIC50 (Trichosporon domesticum): 0.5 µg/mL (≈ 0.541 µM) | MIC90 (Trichosporon domesticum): 8 µg/mL (≈ 8.66 µM) | MIC50 (Fusarium proliferatum): 2 µg/mL (≈ 2.16 µM) | MIC90 (Fusarium proliferatum): 4 µg/mL (≈ 4.33 µM) | MIC50 [3]: 0.06 µg/mL (≈ 0.0649 µM) | MIC90 [3]: 0.5 µg/mL (≈ 0.541 µM) | MIC50 [4]: 0.12 µg/mL (≈ 0.13 µM) | MIC90 [4]: 2 µg/mL (≈ 2.16 µM) | MIC50 (Naganishia albida): 0.5 µg/mL (≈ 0.541 µM) | MIC90 (Naganishia albida): 8 µg/mL (≈ 8.66 µM) | MIC50 (Clavispora lusitaniae): 0.06 µg/mL (≈ 0.0649 µM) | MIC90 (Clavispora lusitaniae): 0.12 µg/mL (≈ 0.13 µM) | MIC50 (Aspergillus flavus): 1 µg/mL (≈ 1.08 µM) | MIC90 (Aspergillus flavus): 2 µg/mL (≈ 2.16 µM) | MIC50 (Exophiala dermatitidis): 0.25 µg/mL (≈ 0.271 µM) | MIC90 (Exophiala dermatitidis): 1 µg/mL (≈ 1.08 µM) | MIC50 (Fusarium reticulatum): 0.5 µg/mL (≈ 0.541 µM) | MIC90 (Fusarium reticulatum): > 16 µg/mL | MIC50 (Aspergillus glaucus): 0.5 µg/mL (≈ 0.541 µM) | MIC90 (Aspergillus glaucus): > 16 µg/mL | MIC50 [5]: 0.12 µg/mL (≈ 0.13 µM) | MIC90 [5]: 1 µg/mL (≈ 1.08 µM) | MIC50 (Aspergillus terreus): 1 µg/mL (≈ 1.08 µM) | MIC90 (Aspergillus terreus): 4 µg/mL (≈ 4.33 µM) | MIC50 ([Candida] intermedia): 0.12 µg/mL (≈ 0.13 µM) | MIC90 ([Candida] intermedia): 1 µg/mL (≈ 1.08 µM) | MIC50 (Rhodotorula mucilaginosa): 0.12 µg/mL (≈ 0.13 µM) | MIC90 (Rhodotorula mucilaginosa): 0.5 µg/mL (≈ 0.541 µM) | MIC50 (Fennellia nivea): 0.5 µg/mL (≈ 0.541 µM) | MIC90 (Fennellia nivea): > 16 µg/mL | MIC50 (Candida tropicalis): 0.12 µg/mL (≈ 0.13 µM) | MIC90 (Candida tropicalis): 0.25 µg/mL (≈ 0.271 µM) | MIC50 (Candida orthopsilosis): 0.12 µg/mL (≈ 0.13 µM) | MIC90 (Candida orthopsilosis): 1 µg/mL (≈ 1.08 µM) | MIC50 (Mucor): 0.12 µg/mL (≈ 0.13 µM) | MIC90 (Mucor): 1 µg/mL (≈ 1.08 µM) | MIC50 (Coprinellus domesticus): 0.5 µg/mL (≈ 0.541 µM) | MIC90 (Coprinellus domesticus): > 16 µg/mL | MIC50 (Scedosporium apiospermum): 4 µg/mL (≈ 4.33 µM) | MIC90 (Scedosporium apiospermum): > 16 µg/mL
